The subject of the data set is MS2 coat protein. The data set is described as follows: apparent Kd, MS2 coat protein; higher = weaker binding; RNA-MaP array; FMN 200 µM where present. The method, boiled down: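 In 100 mM Tris-HCl pH 7.5, 80 mM KCl, 4 mM MgCl2, BSA, DTT, yeast tRNA and Tween-20, SNAP-549-labelled MS2 coat protein was titrated from 0.7 or 1.5 nM, doubling to 3 µM, over designs transcribed by stalled E. coli RNA polymerase on Illumina sequencing-chip clusters. This was done first without ligand, then with ligand held constant. After green signal was normalised to red-channel RNA signal and control-cluster median Fmax, the apparent Kd was taken as the median of filtered per-cluster binding-curve fits.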

The mark [1] stands for this setting: designed as: OFF switch for flavin mononucleotide, no ligand.
Setting [2] is: ligand present: flavin mononucleotide, designed as: OFF switch for flavin mononucleotide.
Setting [3] is: designed as: ON switch for flavin mononucleotide, no ligand.
The mark [4] stands for this setting: ligand present: flavin mononucleotide, designed as: ON switch for flavin mononucleotide.

For the sequence “AAUGUCUGAGGAUAUCGUUUUUUGUACAUGAGGAUCACCCAUGUUUUAUUUUGUAUAUUACGAGAAGGCAGUGGAA”, the “apparent Kd” value under setting [1] was found to be 24.1 nM and the “apparent Kd” value under setting [2] came out at 18.5 nM. Turning to “GGACGUCAGAUUAACAUGAGGAUCACCCAUGUCUUUUGACAUGAGGAUAUGCAUCCUAAUUGGAUGCAGAAGGCAUGGACGUCC”, the “apparent Kd” value amounted to 1020 nM under setting [3] and 84 nM under setting [4]. In the case of “AAGCUGGUAGGAUAUGCUAGGGCGACUAAUGCGCCGAUAGUACAUGAGGAUCACCCAUGUAGAAGGGCCAGAAA”, the “apparent Kd” value stood at 24.3 nM under setting [1] and 18.4 nM under setting [2]. Consider “GUGCGGUAGGAGAAGGACGGAGGCUUCUUUACAUACAUGAGGAUCACCCAUGUAGGAUAUCCUACCUCACGCGGCCUCCUUCUG”, for which the “apparent Kd” value is, setting by setting: under setting [1], 5.4 nM; under setting [2], 5.5 nM.

For the sequence “CGGGAGUCAGGAUAUACGGUCAUGUCGCCAGAUGUCAUGGUACAUGAGGAUCACCCAUGUAGAAGGGAGGAGAU”, the “apparent Kd” value under setting [1] worked out at 75.7 nM and the “apparent Kd” value under setting [2] amounted to 136 nM. In the case of “ACCGUGCAAGGAUAUCGUUACCUCGACAUGAGGAUCACCCAUGUGGCCAUAUAGCGAUUGCGAGAAGGUGCGGGUA”, the “apparent Kd” value runs as follows: under setting [1], 127 nM; under setting [2], 112 nM. As to “AAAAUAGCAGGAUAUACAUGAGGAUCACCCAUGUUUAUUGGGCACUUGCUGACGUCGUGUAGAAGGGUUACGAC”, the “apparent Kd” value came to 20.5 nM under setting [1] and 18.8 nM under setting [2]. With “UGUCGGAGCAGAGGAUAUUACAUGAGGAUCACCCAUGUAUGAACCAAUAGCGGGAAACAGCAAUGUAAGAAGGCUGCUCCGACA”, the “apparent Kd” value was 34.6 nM under setting [1] and 140 nM under setting [2]. Turning to “UUGGACGUCGUAGGAUAUGUAGCAUAUUCCUACAUGAGGAUCACCCAUGUUGACAUGGAAGAAGGACAGAAGGACGAUGUCCAU”, the “apparent Kd” value runs as follows: under setting [3], 5.61 nM; under setting [4], 5.36 nM.

Turning to “GGUACUCAAAGAGUACCAAUACGAACAUGAGGAUCACCCAUGUAGGAUAUGCUACUCAAAGAGUAGCAGAAGGACGUGUGCCUU”, the “apparent Kd” value is, setting by setting: under setting [1], 21.4 nM; under setting [2], 42.4 nM. Regarding “GUAUGACAAAGUCAUACCGCUUUGACAUGAGGAUCACCCAUGUAGGAUAUAUUAAUCAAAGAUUAAUAGAAGGACAUGUUUCUU”, the “apparent Kd” value is 43.7 nM under setting [1] and 114 nM under setting [2]. Take “UGGUCAUCAUCAGGAUAUUAACAUGGGCUACAUUAAGAAGGGAUAGUGAGAUACGAACUGAACGCACAUGAGGAUCACCCAUGU”: the “apparent Kd” value runs as follows: under setting [3], 39.6 nM; under setting [4], 26.5 nM.

“UAGGAGUACGUAGGAUAUGUAGGAUAUUCCUACAUGAGGAUCACCCAUGUUAGCAUGGAAGAAGGACAGAAGGACGUGCUCCUU”: the “apparent Kd” value under setting [3] worked out at 1090 nM and the “apparent Kd” value under setting [4] came out at 16.1 nM. Regarding “UUAACAUGAGGAUCACCCAUGUCGUGCUAGAUGAGUUCUGGUGAGGAUAUACAUGGUAAAGAACUGUAGAAGGCACUGGGUACA”, the “apparent Kd” value under setting [3] was found to be 309 nM and the “apparent Kd” value under setting [4] was 336 nM.

Take “GUCGGAAACGACAAAAGUAGCAUAGGAGAAGGCAUGUCAUAAGACAUGAGGAUCACCCAUGUCCGUGAGGAUAUCCUAUGCUAC”: the “apparent Kd” value was 8.14 nM under setting [3] and 6.15 nM under setting [4]. On to “UCCUAACAUGAGGAUCACCCAUGUCAGGAUAUGAUACUAUGUACUUCGGUACAUAGUAUCAGAAGGGACAUCCU”, for which the “apparent Kd” value was found to be 15.3 nM under setting [1] and 16.6 nM under setting [2]. Take “CAGUACUGAGGAUAUACAUGAGGAUCACCCAUGUGCCUUAGCUAGGAUACUAGCAUUAGUAGAAGGCAGUACUG”: the “apparent Kd” value is, setting by setting: under setting [1], 14.1 nM; under setting [2], 158 nM. For “UCGCGGGUGCAGAAGGGAUAGGCCUAUUUUCGUGGUAUCCAAACUUAACAUGAGGAUCACCCAUGUCAGGAUAUGCCCACGCGA”, the “apparent Kd” value is, setting by setting: under setting [1], 8.72 nM; under setting [2], 10.7 nM. For the sequence “ACAUGAGGAUCACCCAUGUUAAGCGAGGAUAUUUCACUGCACAUGAGGUUCGCCCAUGUCCUGCGGAAGAAGGUGCAAAUAAUU”, the “apparent Kd” value turned out to be 48.1 nM under setting [3] and 23.4 nM under setting [4]. Regarding “UUUUUGUGAGGAUAUUAGUAGUAAAAAAAUAAAAUUACUACUGAGAAGGCACAUGAGGAUCACCCAUGUUCCUC”, the “apparent Kd” value under setting [1] was found to be 35.7 nM and the “apparent Kd” value under setting [2] is 174 nM.

For the sequence “ACAUGAGGAUCACCCAUGUAACAUGUGAAUUAAUUCUUUAACAGAAGGCGAAUAUAUAACAUUGUCGAGGAUAUGUACUUAUGU”, the “apparent Kd” value came out at 9.85 nM under setting [1] and 7.41 nM under setting [2].

As to “GUAAAUCAUGUAGGAUAUGCAUGGCGAAGCUACGCAGAAGGACAUGAGGAUCACCCAUGUCUGUCCGUCUGCGUACAGACGGAC”, the “apparent Kd” value was 25.6 nM under setting [1] and 170 nM under setting [2].

As for “AUACAUGAGGAUCACCCAUGUUACUGGGUCUAUAUAGAACGUAGAAGGAUGUUUAUACACAUAACAUAGGAUAUACAAUAUUGU”, the “apparent Kd” value under setting [2] came to 30.9 nM. As to “UCCGCAUCUGAGAAGGGAUCUCCGCGGAAGGGAUCAGGAUAUCGGACAUGAGGAUCACCCAUGUGCCGUUAAAGGACACCUGGU”, the “apparent Kd” value under setting [2] was found to be 7.36 nM. Regarding “AGAAAACAUGAGGAUCACCCAUGUAGAAAUAUGGGAGGAUAUACAAAGACGAAAGUCAAGGUAGAAGGCCUAAAGA”, the “apparent Kd” value was 86.7 nM under setting [3] and 27.4 nM under setting [4].

As to “GGAGCACGCACAGGAUAUCCGGCGGCGCUCGUCGGAGAAGGGUGACAUGAGGAUCACCCAUGUACGUGCAACUUAGUUUAAGAG”, the “apparent Kd” value reads like this: under setting [3], 37.1 nM; under setting [4], 29.6 nM. As to “CACGAUCAUGUAGGAUAUAUACUGGAAUACAGUAUAGAAGGACAUGAGGAUCACCCAUGUUAUGUGCCUCCAAGUAAGAUCGUG”, the “apparent Kd” value reads like this: under setting [1], 17.7 nM; under setting [2], 23.2 nM. In the case of “GUAGCAUAAUUAGGAUAUUCAGCGAAUAGAUUGACAUGAGGAUCACCCAUGUGGCGAAAGCCGAGGGAGAAGGGAUAAUGCUAC”, the “apparent Kd” value under setting [3] was found to be 157 nM and the “apparent Kd” value under setting [4] is 61.1 nM. With “AGCUAGUCAGGAUAUACGUGCAUGUCAAAAGACGUGAAGGGACAUGAGGAUCACCCAUGUAGAAGGGACUAGCA”, the “apparent Kd” value worked out at 54.5 nM under setting [1] and 231 nM under setting [2].

Take “UUUUUGUGAGGAUAUCAGUAGUAAAAAAAUAAAAUUACUACUGAGAAGGCACAUGAGGAUCACCCAUGUUCUUU”: the “apparent Kd” value amounted to 18.7 nM under setting [1] and 58.5 nM under setting [2].

“ACUAGAUGAGGAUAUACACAUUUUAGUGUUCCUCUAGAUUAACAUGAGGAUCACCCAUGUAGAAGGCAUCAAUU”: the “apparent Kd” value reads like this: under setting [1], 56.5 nM; under setting [2], 183 nM. Regarding “GGACGUCACAUUAACAUGAGGAUCACCCAUGUCUCUAGACAUGAGGAUAUGGAUCCUAAUUGGAUCCAGAAGGCAUGGACGUCC”, the “apparent Kd” value is, setting by setting: under setting [3], 1030 nM; under setting [4], 143 nM. Consider “AAAAAGCGAGGAUAUACAUGAGGAUCACCCAUGUGAAAGUCGAAAAAAAAGACAAAAAGUAGAAGGCGCAAAAA”, for which the “apparent Kd” value runs as follows: under setting [1], 23.2 nM; under setting [2], 26.7 nM. Taken in the same sequence, the figures for “AUUUAGAGAGGAUAUAUAAUGUGAAACAUGAGGAUCACCCAUGUAAUAUUAUGGAUGUAAAUAGAAGGCUCAUUUA” were 32.7 nM and 27.7 nM. For “UGAGCUACAGGAUAUACGUGACGACCGUGAGGUCGAAGGUUACAUGAGGAUCACCCAUGUAGAAGGGUAGUUCU”, the “apparent Kd” value under setting [1] was 148 nM and the “apparent Kd” value under setting [2] was determined as 148 nM. As for “GUUUGUUAUUAGAAGGUGCCGGCGAGAGCCGCAACAUGAGGAUCACCCAUGUGUCGGUGACGACGCAAGGAUAUGGUGGUGGAU”, the “apparent Kd” value runs as follows: under setting [3], 308 nM; under setting [4], 140 nM. On to “UGUCAUAUAUAGAAGGGUAGUAGGGAUUUACAUGAGGAUCACCCAUGUAUUAUAGGAUAUGUGUAUAGUUUUUAUUCAAGUAUA”, for which the “apparent Kd” value by setting is: under setting [1], 28.7 nM; under setting [2], 17.9 nM. For the sequence “AGAUCUAGGACAGGAUAUACUGAUGGCUUCAUCGAAGAUGAAGCCAUCACAUGAGGAUCACCCAUGUAGAAGGGUCCUAGAUCA”, the “apparent Kd” value under setting [1] is 14.5 nM and the “apparent Kd” value under setting [2] was found to be 14.9 nM. “CGUGACGACAUAGGAUAUUGAUACAUGAGGAUCACCCAUGUCACCCAUUUAUAUAUUAGUGAUGACAAGAAGGAUGUGGUCACG”: the “apparent Kd” value turned out to be 33.3 nM under setting [3] and 7.13 nM under setting [4]. Take “UCCUGACAUGAGGAUCACCCAUGUUAGGAUAUGGCUUAGGGCGCGUCUGUGUGUUGGGUUAGAAGGGAUGUGGG”: the “apparent Kd” value turned out to be 17.6 nM under setting [1] and 16.8 nM under setting [2]. “GAGGCGCUAGCAGGAUAUGUACAUGAGGAUCACCCAUGUAAAUCUUUUUCUGGUGAAGCGCAAGUAUAGAAGGGCUAACGCUGG”: the “apparent Kd” value by setting is: under setting [1], 9.07 nM; under setting [2], 18.8 nM. “GGCUGGUGACAGCAUCCAUCAAAACAUGAGGAUCACCCAUGUAGAAGGCUGUACGGUUACCGUACAGAGGAUAUACAAUGAUGG”: the “apparent Kd” value runs as follows: under setting [1], 6.96 nM; under setting [2], 9.46 nM. Regarding “AAUAAUAAGGAGGAUAUCGUAUCGGAAACGAUACGAGAAGGCUUAACAUGAGGAUCACCCAUGUUCCUCAAUAA”, the “apparent Kd” value by setting is: under setting [1], 31 nM; under setting [2], 74.8 nM. Take “GUAUGAGCGAUAGGAUAUACUGAGAUUGAAUGGGUAGAAGGAUCACUUGUGAGGAAGACAUGAGGAUCACCCAUGUCACGGGCC”: the “apparent Kd” value runs as follows: under setting [3], 92.8 nM; under setting [4], 119 nM. With “GUUUCUAUAAGUUAUAUUUAACAGUCAGAAGGUGAUACUACGACAUGAGGAUCACCCAUGUAAUUCAAGGAUAUGAACUUAAUC”, the “apparent Kd” value runs as follows: under setting [3], 1570 nM; under setting [4], 999 nM. For the sequence “UUGUUACAUGAGGAUCACCCAUGUGAGGAUAUGAGUCAGUCACGGUGACGUGGCUGACUCAGAAGGCACUAUGG”, the “apparent Kd” value was 300 nM under setting [1] and 149 nM under setting [2]. Taken in the same sequence, the figures for “AAUAGGCGAGGAUAUACAUGAGGAUCACCCAUGUAAGUAAGCCUGGCUGAAACUAAAUGUAGAAGGCGCAAUAA” were 14.3 nM and 43.1 nM. The corresponding values for “CUGAUGUUAGGAUAUCAGGUCACGCGCGAAGGCGCGCGGCAUGAGAAGGAACAUGAGGAUCACCCAUGUGACGA” are 42.8 nM and 160 nM.
